Experimental data: ChEMBL document CHEMBL1130314, “Examination of the role of the acidic hydrogen in imparting selectivity of 7-(aminosulfonyl)-1,2,3,4-tetrahydroisoquinoline (SK&F 29661) toward inhibition of phenylethanolamine N-methyltransferase vs the alpha 2-adrenoceptor” (J Med Chem, 1997)

Columns and labels:
[1] = target: T1, Adrenergic receptor alpha-2 (Rattus norvegicus, UniProt P22086+P19328+P22909); experiment: Inhibition of [3H]clonidine binding to Alpha-2 adrenergic receptor; assay type: protein assay
T1 sequence (P22086 whole entry): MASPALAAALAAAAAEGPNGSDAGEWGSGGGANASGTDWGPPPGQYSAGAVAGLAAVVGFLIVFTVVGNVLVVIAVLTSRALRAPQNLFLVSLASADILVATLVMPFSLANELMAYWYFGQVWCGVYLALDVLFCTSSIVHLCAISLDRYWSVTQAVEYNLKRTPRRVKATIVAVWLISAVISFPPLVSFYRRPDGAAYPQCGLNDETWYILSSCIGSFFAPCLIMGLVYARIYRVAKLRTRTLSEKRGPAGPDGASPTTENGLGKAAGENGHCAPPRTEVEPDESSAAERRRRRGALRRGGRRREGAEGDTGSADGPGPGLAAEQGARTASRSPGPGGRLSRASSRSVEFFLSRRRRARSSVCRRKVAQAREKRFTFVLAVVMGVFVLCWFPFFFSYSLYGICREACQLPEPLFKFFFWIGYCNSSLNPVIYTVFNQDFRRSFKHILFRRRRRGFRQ
T1 sequence (P19328 whole entry): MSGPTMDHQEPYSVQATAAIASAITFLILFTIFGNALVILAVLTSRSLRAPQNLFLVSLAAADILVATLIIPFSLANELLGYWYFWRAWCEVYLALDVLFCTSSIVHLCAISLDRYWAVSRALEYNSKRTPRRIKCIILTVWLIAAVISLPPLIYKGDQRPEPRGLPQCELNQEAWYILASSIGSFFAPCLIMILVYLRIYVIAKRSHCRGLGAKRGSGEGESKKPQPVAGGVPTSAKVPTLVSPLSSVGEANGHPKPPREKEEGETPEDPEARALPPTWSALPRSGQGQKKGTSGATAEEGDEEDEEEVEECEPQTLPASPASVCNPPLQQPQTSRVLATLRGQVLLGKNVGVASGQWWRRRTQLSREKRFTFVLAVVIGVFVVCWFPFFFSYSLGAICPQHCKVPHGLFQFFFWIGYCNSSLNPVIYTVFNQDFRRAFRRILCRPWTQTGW
T1 sequence (P22909 whole entry): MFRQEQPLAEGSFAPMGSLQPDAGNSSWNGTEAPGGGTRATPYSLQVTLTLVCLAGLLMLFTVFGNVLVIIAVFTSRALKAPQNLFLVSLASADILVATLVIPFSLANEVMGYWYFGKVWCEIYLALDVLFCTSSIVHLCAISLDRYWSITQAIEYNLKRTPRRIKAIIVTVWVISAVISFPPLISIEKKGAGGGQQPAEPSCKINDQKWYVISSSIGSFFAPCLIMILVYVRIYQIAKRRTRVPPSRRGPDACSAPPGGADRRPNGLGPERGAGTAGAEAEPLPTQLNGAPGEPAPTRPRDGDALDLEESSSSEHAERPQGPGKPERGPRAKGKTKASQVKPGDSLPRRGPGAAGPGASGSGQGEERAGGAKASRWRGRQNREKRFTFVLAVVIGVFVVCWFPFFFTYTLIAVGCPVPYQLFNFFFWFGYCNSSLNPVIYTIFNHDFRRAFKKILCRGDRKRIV
How it was run: (§1)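 Cortex from male Sprague-Dawley rats, homogenized and washed three times by centrifugation (50000g) in 50 mM Tris·HCl pH 7.7. Incubated with 4.0 nM (final) [3H]clonidine for 30 min at 25 °C. Bound ligand collected by rapid filtration and counted. Nonspecific binding defined with 2 µM phentolamine. Quadruplicates at 5 inhibitor concentrations over a 16-fold range.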

[2] = Selectivity was expressed as the ratio is Ki of alpha 2-Adrenoceptor to tht of PNMT
[3] = target: T2, Phenylethanolamine N-methyltransferase (Bos taurus, UniProt P10938); experiment: Inhibition of Phenylethanolamine N-methyl-transferase (PNMT)
T2 sequence (P10938 whole entry): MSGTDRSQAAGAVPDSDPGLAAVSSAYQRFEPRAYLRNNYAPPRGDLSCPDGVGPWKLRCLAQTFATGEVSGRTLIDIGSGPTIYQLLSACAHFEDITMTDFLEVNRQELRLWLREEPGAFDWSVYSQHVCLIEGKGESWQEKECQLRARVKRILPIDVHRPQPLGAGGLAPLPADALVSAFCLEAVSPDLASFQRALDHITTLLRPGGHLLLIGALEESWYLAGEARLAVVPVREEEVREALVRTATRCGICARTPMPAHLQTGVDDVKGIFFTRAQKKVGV
How it was run: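 Bovine adrenal PNMT, purified through isoelectric precipitation. Radiochemical assay in phosphate buffer pH 8.0 with unlabeled AdoMet plus [methyl-3H]AdoMet, with phenylethanolamine as the variable substrate. Incubated 30 min at 37 °C, then quenched with borate pH 10.0. Product extracted into toluene–isoamyl alcohol (7:3) and scintillation counted. Duplicates at three inhibitor concentrations over a 5-fold range. Ki from hyperbolic fit; mode checked by 1/V vs 1/S plots.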

[4] = Dissociation constant was determined; assay type: physicochemical
[5] = Selectivity was expressed as the ratio is Ki of alpha 2-Adrenoceptor to that of PNMT
[6] = target: T1, Adrenergic receptor alpha-2; experiment: Ability to inhibit binding of [3H]clonidine at the Alpha-2 adrenergic receptor; assay type: protein assay; how it was run: as §1

Row | Compound | Ki [1] | Selectivity ratio [2] | Ki [3] | pKa [4] | Selectivity ratio [5] | Ki [6]
1 | COc1ccc2c(CN)cccc2c1 | 4.6 µM | 0.31 | 15 µM | – | – | –
2 | Oc1ccc2c(c1)CNCC2 | 2.2 µM | – | – | 10 | 0.85 | –
3 | NCc1cccc2cc(O)ccc12 | 2.1 µM | 0.25 | 8.4 µM | 10 | – | –
4 | CNS(=O)(=O)c1ccc2c(c1)CNCC2 | 130 µM | 28 | 4.6 µM | 11.4 | – | –
5 | Oc1ccc2c3c(ccc2c1)CCNC3 | 0.078 µM | 0.08 | 0.98 µM | 10 | – | –
6 | CS(=O)(=O)Nc1ccc2c(c1)CNCC2 | 11 µM | 0.23 | 48 µM | 9 | – | –
8 | Clc1ccc2c(c1Cl)CNCC2 | – | – | 0.2 µM | – | – | […]
9 | O=S(=O)(Nc1ccc(Cl)cc1)c1ccc2c(c1)CNCC2 | 6.3 µM | 2.4 | 2.6 µM | 7.8 | – | –
10 | CS(=O)(=O)NCc1ccc2c(c1)CNCC2 | 18 µM | 0.055 | 330 µM | 11.9 | – | –
11 | CS(=O)(=O)N(c1ccc2c(c1)CNCC2)S(C)(=O)=O | 190 µM | 0.042 | 4500 µM | – | – | –
12 | COc1ccc2c3c(ccc2c1)CCNC3 | 0.84 µM | 0.6 | 1.4 µM | – | – | –
13 | NCc1cccc2ccccc12 | 1.6 µM | 0.34 | 4.7 µM | – | – | –
